Data set [1] relates to Mus musculus. The experiment in a line: Toxicity in female ICR mouse assessed as body weight level at 2.38 x 10^3 umol/kg administered as single dose via oral gavage measured on day 14 post treatment (reference value: 19.5 +/- 0.85 g). It is filed as organism-based. The note with it: in vivo.
A short description of data set [2]: (§1) Antiproliferative activity against human HCT8 cells assessed as inhibition of cell proliferation at 1 uM after 72 hrs by MTT assay. The note with it: HCT-8, 72 h, read-out: GI. In kind it is functional. An outline of the steps:
(§2)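 Cells grown in DMEM with 10% FBS and exposed to compound at 1 µM for 72 h. Proliferation measured by MTT at 570 nm and expressed as % inhibition versus untreated cells. Mean ± SD of three independent experiments.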
For orientation: Tetrazolium dyes change colour on reduction, which living cells bring about.

The test system of data set [3] is HCT-8. As to the kind of experiment: Antitumor activity against FU-resistant human HCT8 cells xenografted in nude BALB/c mouse assessed as reduction in tumor volume at 17.8 to 35.7 umol/kg administered as via oral gavage daily for 21 days. It is filed as functional. The method, boiled down:
(§3)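 Male BALB/c nude mice, 6–8 weeks old, inoculated s.c. in the right flank with HCT-8/5-FU cells (2 × 10^6). Once tumors reached 180–200 mm3 (days 9–11), mice were randomized (n = 8) to daily oral gavage for 21 days in cremophor-EL/DMSO/PBS (1:1:8). Tumor volume = W2(L/2), caliper-measured every other day, blinded; tumors weighed at end.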
For orientation: Xenograft models place foreign cells or tissue in a host animal.

For data set [4], the target named is RAC-alpha serine/threonine-protein kinase (Homo sapiens) (UniProt P31749). The experiment in a line: Inhibition of AKT protein phosphorylation in FU-resistant human HCT8 cells at 0.25 to 1 uM incubated for 24 hrs by Western blotting method. In kind it is cell-based. The note with it: HCT-8. An outline of the steps: (§4)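 Cells (1 x 10^6) grown 24 h in 6 cm dishes, then exposed in duplicate for 24 h to 0.25, 0.5 or 1 µM compound, with or without PTIO. Lysates (20 µg/lane) were run on 7.5% SDS-PAGE, blotted to PVDF and blocked in 5% milk. HRP secondaries with ECL detection; bands quantified by densitometry against β-actin or GAPDH. Three separate experiments, mean ± SD.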
(A western blot detects proteins with antibodies after separation by electrophoresis.)

Data set [5] deals with HCT-8. As to the kind of experiment: Induction of nitric oxide release in 5-FU resistant human HCT8 cells at 100 uM incubated for 150 mins by Griess assay. In kind it is functional, cell-based. The method, boiled down:
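Cells (1 × 10^6/well) treated in triplicate with compound at 100 µM for 150 min. Lysates mixed with Griess reagent for 10 min at 37 °C and read at 540 nm. Nitrite quantified from a sodium nitrite standard curve; 0.4% DMSO-treated cells served as background. Mean ± SD of three experiments.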

Data set [6] concerns HCT-8. As to the kind of experiment: Antiproliferative activity against 5-FU resistant human HCT8 cells assessed as inhibition of cell proliferation at 0.25 uM after 24 hrs by MTT assay. It is filed as functional, cell-based.
The target in data set [7] is Signal transducer and activator of transcription 3 (Homo sapiens) (UniProt P40763). As to the kind of experiment: Inhibition of STAT3 protein phosphorylation in human HCT8 cells at 0.25 to 1 uM incubated for 24 hrs by Western blotting method. In kind it is cell-based. The note with it: HCT-8. The method, boiled down:
as §4

The subject of data set [8] is HCT-8. As to the kind of experiment: Inhibition of ERK protein phosphorylation in FU-resistant human HCT8 cells at 0.25 to 1 uM incubated for 24 hrs by Western blotting method. In kind it is cell-based. An outline of the steps: as §4
Data set [9] is described as follows: Antitumor activity against FU-resistant human HCT8 cells xenografted in nude BALB/c mouse assessed as reduction in tumor weight at 35.7 umol/kg administered as via oral gavage daily for 21 days. It is filed as functional. The note with it: HCT-8, po, 504 h. An outline of the steps: as §3
For data set [10], the system named is Mus musculus. As to the kind of experiment: Toxicity in ICR mouse assessed as body weight changes at 0.60 x 10^3 to 2.38 x 10^3 umol/kg administered as single dose via oral gavage measured up to 14 days post treatment. The note with it: in vivo, 336 h. It is filed as organism-based. The method, boiled down: (§5)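 Adult ICR mice of either sex were randomised and given a single oral gavage dose of 500, 1000, 1500 or 2000 mg/kg in cremophor-EL/DMSO/PBS (1:1:8). Survival, behaviour, water and food intake, body weight and activity were monitored for up to 14 days. Body weights were taken on days 0, 7 and 14.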

Data set [11] concerns Mus musculus. As to the kind of experiment: Toxicity in nude BALB/c mouse xenografted with FU-resistant human HCT8 cells assessed as body weight level at 17.8 umol/kg administered as via oral gavage daily for 21 days (reference value: 22.3 +/- 1.9 g). In kind it is organism-based, HCT-8. The note with it: in vivo, 504 h. An outline of the steps:
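Male BALB/c nude mice, 6-8 weeks old, inoculated s.c. in right flank with HCT-8/5-FU cells (2 × 10^6/mouse). Once tumors reached 180-200 mm3 (9-11 days post-implantation), mice were randomized and dosed by gavage daily for 21 consecutive days in cremophor-EL/DMSO/PBS (1:1:8) (vehicle alone 0.2 mL). Body weights recorded on day 1 and day 21. Organ size, color and weights were inspected for liver, kidney, lung and heart. n = 8 per group; mean ± SD.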

Data set [12] has as its system HCT-8. As to the kind of experiment: Inhibition of MRP1 protein expression in FU-resistant human HCT8 cells at 1 uM in presence of NO scavenger carboxy-PTIO incubated for 24 hrs by Western blotting method. It is filed as functional, cell-based. An outline of the steps: as §4
Data set [13] relates to Mus musculus. As to the kind of experiment: Toxicity in ICR mouse assessed as abnormality in eating behavior at 0.60 x 10^3 to 2.38 x 10^3 umol/kg administered as single dose via oral gavage measured up to 14 days post treatment. In kind it is organism-based. The note with it: in vivo, 336 h. An outline of the steps: as §5
Data set [14] has as its system Mus musculus. As to the kind of experiment: Toxicity in nude BALB/c mouse xenografted with FU-resistant human HCT8 cells assessed as abnormal size changes in lung at 59.4 umol/kg administered as via oral gavage daily for 21 days. In kind it is organism-based, HCT-8. The note with it: in vivo, 504 h. An outline of the steps: (§6)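 Male BALB/c nude mice aged 6-8 weeks, implanted s.c. in the right flank with HCT-8/5-FU cells (2 × 10^6). Once tumors reached 180-200 mm3 (days 9-11), randomized to daily gavage for 21 days in cremophor-EL/DMSO/PBS (1:1:8), 0.2 mL. At the end, liver, kidney, lung and heart checked for size, colour and weight. n = 8 per group.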

For data set [15], the system named is HCT-8. The description is as §1. It is filed as functional. The method, boiled down: as §2
Data set [16] concerns Mus musculus. As to the kind of experiment: Toxicity in nude BALB/c mouse xenografted with FU-resistant human HCT8 cells assessed as abnormal weight changes in kidney at 59.4 umol/kg administered as via oral gavage daily for 21 days. In kind it is organism-based, HCT-8. The note with it: in vivo, 504 h. The method, boiled down: as §6

Calls of active or inactive are those of the source. The rule behind the calls is not given here.

Sequence of Signal transducer and activator of transcription 3 (Homo sapiens) (P40763 whole entry): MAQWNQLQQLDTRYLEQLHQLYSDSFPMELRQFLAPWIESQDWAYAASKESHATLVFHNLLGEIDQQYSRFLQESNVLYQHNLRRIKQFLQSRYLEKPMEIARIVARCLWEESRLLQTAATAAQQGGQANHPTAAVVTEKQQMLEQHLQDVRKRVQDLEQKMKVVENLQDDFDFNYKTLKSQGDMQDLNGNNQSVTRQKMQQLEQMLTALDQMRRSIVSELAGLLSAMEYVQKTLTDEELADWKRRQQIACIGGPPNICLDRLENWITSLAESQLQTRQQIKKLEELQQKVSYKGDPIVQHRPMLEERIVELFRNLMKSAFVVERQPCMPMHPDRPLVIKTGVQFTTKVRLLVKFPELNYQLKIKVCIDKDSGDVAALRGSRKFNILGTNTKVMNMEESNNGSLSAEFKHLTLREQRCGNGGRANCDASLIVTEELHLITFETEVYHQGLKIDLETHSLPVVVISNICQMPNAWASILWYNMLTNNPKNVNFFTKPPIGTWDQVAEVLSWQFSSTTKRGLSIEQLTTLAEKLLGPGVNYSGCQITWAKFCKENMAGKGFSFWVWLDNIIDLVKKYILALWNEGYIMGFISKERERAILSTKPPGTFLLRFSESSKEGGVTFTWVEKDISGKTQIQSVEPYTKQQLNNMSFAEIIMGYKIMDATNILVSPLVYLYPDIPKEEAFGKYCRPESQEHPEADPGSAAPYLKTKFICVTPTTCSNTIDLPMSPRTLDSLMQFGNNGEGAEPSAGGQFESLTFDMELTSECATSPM
Sequence of RAC-alpha serine/threonine-protein kinase (Homo sapiens) (P31749 whole entry): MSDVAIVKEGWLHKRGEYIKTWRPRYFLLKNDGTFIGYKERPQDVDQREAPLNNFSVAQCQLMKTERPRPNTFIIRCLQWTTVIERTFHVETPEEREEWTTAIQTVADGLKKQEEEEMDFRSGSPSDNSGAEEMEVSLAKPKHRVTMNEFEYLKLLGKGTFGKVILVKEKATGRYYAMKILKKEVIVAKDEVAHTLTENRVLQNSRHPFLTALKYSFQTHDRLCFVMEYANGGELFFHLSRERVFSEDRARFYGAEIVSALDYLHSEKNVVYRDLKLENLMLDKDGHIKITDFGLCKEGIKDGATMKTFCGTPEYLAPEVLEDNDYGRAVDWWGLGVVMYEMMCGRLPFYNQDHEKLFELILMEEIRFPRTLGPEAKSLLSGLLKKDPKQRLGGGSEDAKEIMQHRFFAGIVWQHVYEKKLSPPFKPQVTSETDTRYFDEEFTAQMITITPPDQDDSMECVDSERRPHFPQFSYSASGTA

A word on the inhibition in vivo: it is how much of the control response was suppressed. Regarding `CC1(C)CC[C@]2(C(=O)NCC(=O)OCC#CCOc3no[n+]([O-])c3S(=O)(=O)c3ccccc3)CC[C@]3(C)[C@H](C(=O)C=C4[C@@]5(C)C=C(C#N)C(=O)C(C)(C)[C@@H]5CC[C@]43C)[C@@H]2C1`, the Activity is 30 g in data set [1], “Non-toxic” in [10], 17.5 g in [11] and “Non-toxic” in data set [13]. Moreover, the inhibition of growth at 1 µM in data set [2] was more than 90%. The inhibition entry in data set [3], in data set [4], in [7] and in data set [8] was “Dose-dependent effect” each time. For the same compound, the result in [5] and in [6] was Active. In addition, the inhibition in vivo at 35.7 µmol/kg in data set [9] worked out at 60.8%. The inhibition result in data set [12] is “inactive”.

As to `COC(=O)[C@]12CCC(C)(C)C[C@H]1[C@H]1C(=O)C=C3[C@@]4(C)C=C(C#N)C(=O)C(C)(C)[C@@H]4CC[C@@]3(C)[C@]1(C)CC2` [BARDOXOLONE METHYL], the Activity entry in [14] and in [16] was “Non-toxic” throughout. The “growth inhibition (GI)” value in data set [15] is “Active”.

The values are drawn from ChEMBL document CHEMBL3414437, “Synthesis of CDDO-amino acid-nitric oxide donor trihybrids as potential antitumor agents against both drug-sensitive and drug-resistant colon cancer” (J Med Chem, 2015).
